Screening results (PubChem)
Sampled rows, rich in hits. Any-hit rate of the full collection: about 4.4%.
SENP1 FRET inh: SENP1 (human) catalytic domain inhibition; AID 624204; Q9P0U3; recombinant SENP1 catalytic domain, CyPet-SUMO1-YPet FRET cleavage; actives 0.21% (n = 360,000); inhibition, % at 10 µM;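 active means inhibition at least 30% at 10 µM, raw YFP signal under a set limit, fluorescence ratio 0.5 to 1.5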;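 further: 0% = enzyme with DMSO and 100% = no enzyme wells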
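Assay system – human recombinant His6-tagged SENP1 catalytic domain enzyme · Input – SENP1 enzyme, 20 pM final · Buffer or medium – Tris pH 8 buffer plus EDTA, NaCl, BME, BSA, NP40, catalase · Schedule – 50 min reaction at room temperature · Technique – FRET read of cyan and yellow fluorescence · Control set – no-enzyme wells low, DMSO-plus-enzyme wells high control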
GRIN3A LBD mod: NR3A (human) ligand-binding domain modulation; NR3A LBD differential scanning fluorimetry, Tm shift; 0% = protein alone, 100% = glycine-bound protein; Tm shift relative to glycine control, % at 25 µM; actives 2.5% (n = 340,000); AID 1259313;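 active means melting temperature shift of at least 10% of the positive control shift, at one fixed dose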
MPTP block: blocks calcium-induced mitochondrial swelling; actives 1.4% (n = 360,000); isolated mouse mitochondria, Ca2+ swelling absorbance, 30 min; inhibition, % at 10 µM; AID 602449;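 active means inhibition of 50% or more, scaled per plate between neutral and stimulator controls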;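 further: 0% = DMSO wells given calcium and 100% = 1 mM EGTA wells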
EBI2 block: blocks human EBI2 receptor beta-arrestin signaling; AID 651636; P32249; actives 0.81% (n = 360,000); EBI2 beta-arrestin recruitment, luminescence, 7a,25-OHC stimulated; inhibition, % at 5 µM; in the data active means inhibition above about 38%;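 further: enzyme fragment complementation signal reports receptor beta-arrestin coupling in cells; 0% = agonist plus DMSO wells and 100% = wells without agonist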
Target sequence (P32249 whole entry, looked up, the tested form may be a part): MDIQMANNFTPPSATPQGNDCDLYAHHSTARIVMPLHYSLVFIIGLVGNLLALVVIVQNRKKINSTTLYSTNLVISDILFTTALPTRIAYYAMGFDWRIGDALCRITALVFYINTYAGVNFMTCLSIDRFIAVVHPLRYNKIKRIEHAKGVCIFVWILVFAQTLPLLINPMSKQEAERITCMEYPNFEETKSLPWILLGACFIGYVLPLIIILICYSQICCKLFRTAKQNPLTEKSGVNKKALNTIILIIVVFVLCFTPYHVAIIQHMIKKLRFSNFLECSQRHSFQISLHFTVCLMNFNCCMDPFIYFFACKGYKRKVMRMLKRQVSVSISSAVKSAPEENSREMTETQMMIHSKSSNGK
An asterisk follows results filed as active; . = no result shown.

SMILES	SENP1 FRET inh	GRIN3A LBD mod	MPTP block	EBI2 block
CCc1nnc(NC(=O)CN2CCOCC2)s1	0	14*	0	3
C[C@H](CO)N1C[C@H](C)[C@@H](CN(C)C(=O)Nc2ccc(C(F)(F)F)cc2)Oc2ccc(NC(=O)Nc3ccc4c(c3)OCO4)cc2C1=O	2	11*	-2	-8
Cc1cccc(CSc2cccc3cccnc23)c1	1	8	1	45*
O=C(COc1ccc(/C=N/NS(=O)(=O)c2ccccc2)cc1)Nc1cccc(Cl)c1	0	16*	3	-4
CCOc1ccccc1OCCCCOc1ccccc1F	1	25*	1	-1
OC(CN1CCCCC1)CN(c1ccccc1)c1ccccc1 (stereo unspecified)	2	4	2	6
COCCNc1nc(NCCOC)c2sc(-c3ccccc3)cc2n1	-1	.	1	12
NS(=O)(=O)c1ccc(CCNC(=O)c2ccc(C#CC3(O)CCCCC3)cc2)cc1	1	-6	3	-27
O=C(c1ccc2c(c1)OCO2)N1CCC2(CC1)Oc1ccc(Cl)cc1C(=O)C21CC(c2ccccc2)=NO1 (stereo unspecified)	0	-2	-1	-2
C/C(=N\NC(=O)c1c[nH]c2ccccc12)c1ccc2c(c1)OCO2	-2	7	3	0
Cc1ccc(-c2csc3nc(SCC(=O)Nc4ccc(Cl)c(C(=O)O)c4)[nH]c(=O)c23)cc1	-8	-7	0	-3
CN(C(=O)c1cccc(NC(=O)Cc2ccc(NC(=O)C3CCCN(S(=O)(=O)c4cccc([N+](=O)[O-])c4)C3)cc2)c1)C1CCC1 (stereo unspecified)	4	11*	1	1
CC1CCCN(C(=O)c2ccc(OC3CCN(CCc4ccccc4)CC3)cc2)C1 (stereo unspecified)	-1	-1	2	2
COc1ccc(NC(=O)C2CCC(=O)N2C(=O)OCc2ccccc2)cc1 (stereo unspecified)	1	11*	0	6
Cc1ccccc1NS(=O)(=O)c1ccc(NC(=O)CSCc2ccc(Br)cc2)cc1	1	22*	20	12
Cc1n[nH]c(=O)c2c(NC(=O)CSc3c(Cl)cccc3Cl)oc(C)c12	-9	2	-2	1
CC(=O)Nc1ccc(S(=O)(=O)Nc2cc(C)c(-n3nc4ccccc4n3)cc2O)cc1	2	10*	0	8
COc1ccc(NC(=O)C(c2ccc(C)cc2)N(C)C(=O)CC2NC(=O)NC2=O)cc1 (stereo unspecified)	2	12*	0	-7
NS(=O)(=O)c1ccc(S(=O)(=O)N2CCCC2)cc1	1	-3	-3	-4
O=C(NCc1ccc2c(c1)OCO2)C1CC(=O)N(CCc2ccc(Cl)cc2)C1 (stereo unspecified)	2	12*	0	31
CC1CN(c2ccc(C(=O)c3ccccc3C(=O)O)cc2[N+](=O)[O-])CC(C)O1 (stereo unspecified)	-20	-2	0	2
COc1ccc(O)c(/C=N/NC(=O)c2ccc(OCc3cccc(Br)c3)cc2)c1	3	27*	8	1
CN(C(=O)c1cccc(NC(=O)Cc2ccc(NC(=O)C3CCN(S(=O)(=O)c4cccc([N+](=O)[O-])c4)CC3)cc2)c1)C1CCCCC1	3	7	0	16
COc1ccccc1C1=CC(=O)C[C@H](c2ccc(Cl)cc2)C1	0	-5	0	22
O=C(NCCc1c[nH]c2ccccc12)C(=O)NCC(c1ccco1)N1CCN(c2ccccc2F)CC1 (stereo unspecified)	1	-2	-2	58*
SMILES	SENP1 FRET inh	GRIN3A LBD mod	MPTP block	EBI2 block
Cc1ccc(NN2C(=O)C=C(c3ccccc3)C2=O)cc1	-1	-1	-1	-11
CCc1cccc(CC)c1NC(=O)NC1CCCCC1	1	13*	-1	-13
Cc1cccc(NC(=O)c2cc(-c3cc(C)c(C)cc3O)n[nH]2)c1	2	14*	0	5
S=C(NCc1ccncc1)Nc1ccc(Cl)cc1Cl	2	0	12	-3
COc1ccc(S(=O)(=O)N2CCCCC2)cc1NC(=O)Cn1c(=O)cnc2ccccc21	-3	12*	0	5
CC(=O)OCCC(NS(=O)(=O)OCC(Cl)(Cl)Cl)c1ccccc1 (stereo unspecified)	2	0	-1	10
O=C(c1ccco1)C(O)c1ccco1 (stereo unspecified)	3	-2	-1	-11
COc1cc(C(=O)NC(=S)Nc2ccc(NC(=O)c3ccco3)cc2)cc(OC)c1OC	-2	22*	-1	-13
CSc1ccc(CNC(=O)Cn2nc(C)c3c(C)n(-c4ccc(C)cc4)nc3c2=O)cc1	-1	0	0	5
COc1ccc(S(=O)(=O)N2CCC(C(=O)N3CCc4ccccc4C3)CC2)cc1	3	2	-7	25
COc1ccc(Nc2ncnc3ccccc23)cc1	-2	-7	0	2
